Results on 20 compounds are retold here after ChEMBL document CHEMBL1151960, “(Nitrooxyacyloxy)methyl esters of aspirin as novel nitric oxide releasing aspirins” (J Med Chem, 2009).

The test system of one data set is Platelet. Description: (§1) Antiaggregatory activity in human platelet rich plasma assessed as inhibition of collagen-induced platelet aggregation preincubated 10 mins before collagen challenge. The class given is functional. Put shortly:
(§2)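 Platelet-rich plasma from citrated blood spun at 210g for 20 min. Compound in 0.5% DMSO vehicle preincubated 10 min, then submaximal collagen (0.8–1.5 μg/mL). Light-transmission aggregometry with stirring at 1000 rpm, 37 °C, recorded for 10 min. Read-out is % inhibition versus vehicle control; IC50 by nonlinear regression, else % inhibition at 300 μM top concentration. At least five experiments.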

Data set [1] is described as follows: as §1. The class given is functional. Put shortly: as §2
For another data set, the system named is Serum. Description: Metabolic stability in human serum assessed as maximal amount of aspirin released at 250 uM by RP-HPLC analysis. The class given is ADME, cell-free.
The subject of data set [2] is Aorta. Description: Vasodilatory activity in Wistar rat endothelium-denuded thoracic aortic ring assessed as inhibition of phenylephrine-induced contraction […]. The class given is functional, tissue-based. Put shortly: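 Endothelium-denuded rat aorta strips are precontracted with phenylephrine. At the plateau, cumulative concentrations of test agent in DMSO are added. Relaxation is recorded isometrically and reported as EC50 ± SEM (μM). In a separate series, 1 μM ODQ is added 5 min before contraction, giving at least 30 min of preincubation before the vasodilator. At least five experiments.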

Data set [3] relates to Aorta. Description: Vasodilatory activity in Wistar rat endothelium-denuded thoracic aortic ring assessed as inhibition of phenylephrine-induced contraction at 30 uM preincubated for 30 mins before phenylephrine addition in presence of 1 uM 1H-[1,2,4]oxadiazolo[4,3-a]quinoxalin-1-one. Also on record: scale not given: the % may be the effect or the level left. The class given is functional.

A short description of data set [4]: Chemical stability in acidic medium at pH 1 assessed as unchanged drug level at 0.5 mM after 3 hrs by RP-HPLC analysis. The class given is physicochemical. The settings on record: read-out: Stability. Put shortly: (§3)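 A 0.5 mM acetonitrile solution (2 mL) is diluted to 10 mL with HCl (pH 1.0) or 50 mM phosphate buffer (pH 7.4) and held at 37 ± 0.5 °C. Aliquots are taken over time for RP-HPLC (C18 column, acetonitrile/water gradient with 0.1% TFA). Performed in triplicate.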

Data set [5] can be described thus: Metabolic stability in human serum assessed as half life at 250 uM by RP-HPLC analysis. The class given is ADME, cell-free.
A short description of data set [6]: Chemical stability in phosphate buffer at pH 7.4 assessed as unchanged drug level at 0.5 mM after 3 hrs by RP-HPLC analysis. The class given is physicochemical. Particulars: read-out: Stability. In a few lines:
as §3

The subject of data set [7] is Aorta. Description: Vasodilatory activity in Wistar rat endothelium-denuded thoracic aortic ring assessed as inhibition of phenylephrine-induced contraction at 100 uM preincubated for 30 mins before phenylephrine addition in presence of 1 uM 1H-[1,2,4]oxadiazolo[4,3-a]quinoxalin-1-one. The class given is functional. Also on record: scale not given: the % may be the effect or the level left.

Broadly, the IC50 is the concentration at which inhibition is half-maximal. By EC50 is commonly meant the concentration giving half of the maximal effect. As a reminder, the half-life is the time needed for the level to fall by half in the phase considered. For `CC(=O)Oc1ccccc1C(=O)OCOC(=O)c1ccc(OCC(CO[N+](=O)[O-])O[N+](=O)[O-])cc1` (stereo not drawn), the Activity result in the data set with Platelet was “Dose-dependent effect”; in the data set on Serum, 22.4%; with Aorta [2] it was “Dose-dependent effect”; with Aorta [3] it was below 50%. In addition, the IC50 in data set [1] came to 140 µM. In the data set on Aorta [2], the EC50 was found to be 0.041 µM. The remaining at 3 h, 500 µM in [4] and in data set [6] was 99% throughout. The half-life at 250 µM in [5] worked out at 5.4 min.
Regarding `CC(=O)Oc1ccccc1C(=O)OCOC(=O)c1ccc([S+]([O-])CCCO[N+](=O)[O-])cc1` (stereo not drawn), the Activity entry was “Dose-dependent effect” in the data set with Platelet, 70.7% in the data set on Serum, “Dose-dependent effect” with Aorta [2] and below 50% in the data set on Aorta [3]. Moreover, in data set [1], the concentration for half-maximal inhibition (IC50) amounted to 72 µM. Moreover, the half-maximal effective concentration (EC50) in the data set with Aorta [2] is 0.47 µM. Further, the remaining at 3 h, 500 µM came out at 98% in data set [4] and 90% in data set [6]. Also, in data set [5], the half-life at 250 µM is below 1 min.
In the case of `O=C(O)c1ccc(CC(CO[N+](=O)[O-])O[N+](=O)[O-])cc1` (stereo not drawn), in the data set on Aorta [2], the Activity entry is “Dose-dependent effect” and the EC50 came to 0.33 µM. Also, the Activity in the data set with Aorta [7] was below 50%.
In the case of `CC(=O)Oc1ccccc1C(=O)OCOC(=O)c1cccc(CO[N+](=O)[O-])n1`, the Activity entry was “Dose-dependent effect” with Platelet, 58% with Serum, “Dose-dependent effect” in the data set on Aorta [2] and below 50% with Aorta [3]. In [1], the IC50 stood at 20 µM. Further, the EC50 in the data set with Aorta [2] was 0.82 µM. Also, the remaining at 3 h, 500 µM in [4] came to 84%; in data set [6], 60%. For the same compound, the half-life at 250 µM in data set [5] was below 1 min.
Consider `CC(=O)Oc1ccccc1C(=O)OCOC(=O)c1ccccc1OCCCO[N+](=O)[O-]`, for which the Activity result was “Dose-dependent effect” in the data set with Platelet, 5% with Serum, “Dose-dependent effect” with Aorta [2] and below 50% in the data set on Aorta [3]. In addition, the IC50 in data set [1] was found to be 163 µM. The EC50 with Aorta [2] worked out at 4 µM. Further, the remaining at 3 h, 500 µM was 99% in [4] and 98% in [6]. Further, the half-life at 250 µM in data set [5] was below 1 min.
For the compound `O=C(O)c1ccccc1OCCCO[N+](=O)[O-]`, in the data set with Aorta [2], the Activity entry was “Dose-dependent effect” and the EC50 came out at 20 µM. Also, the Activity in the data set with Aorta [7] was below 50%.
For `O=C(O)c1ccc(CCCO[N+](=O)[O-])cc1`, in the data set on Aorta [2], the Activity result was “Dose-dependent effect” and the EC50 turned out to be 0.51 µM. Besides, the Activity in the data set with Aorta [7] is on record as below 50%.
In the case of `CC(=O)Oc1ccccc1C(=O)OCOC(=O)c1ccc(SCCCO[N+](=O)[O-])cc1`, the Activity entry was “Dose-dependent effect” in the data set on Platelet, 61.7% in the data set on Serum, “Dose-dependent effect” in the data set with Aorta [2] and below 50% with Aorta [3]. In addition, in [1], the IC50 was 45 µM. The EC50 in the data set on Aorta [2] is 0.15 µM. The remaining at 3 h, 500 µM in data set [4] and in data set [6] was 99% in each case. Besides, in data set [5], the half-life at 250 µM is 2.4 min.
With `CC(=O)Oc1ccccc1C(=O)OCOC(=O)c1ccc(S(=O)(=O)CCCO[N+](=O)[O-])cc1`, the Activity result is “Dose-dependent effect” in the data set with Platelet, 59.2% with Serum, “Dose-dependent effect” with Aorta [2] and below 50% in the data set with Aorta [3]. Besides, in data set [1], the IC50 was found to be 38 µM. Further, the EC50 in the data set with Aorta [2] came to 0.36 µM. The results for the remaining at 3 h, 500 µM in data set [4] and in [6] were 98% and 70%, respectively. Moreover, in data set [5], the half-life at 250 µM is below 1 min.
Consider `O=C(O)CCCCCO[N+](=O)[O-]`, for which, in the data set with Aorta [2], the Activity entry was “Dose-dependent effect” and the EC50 was found to be 8.3 µM. Also, in the data set with Aorta [7], the Activity was below 50%.
The like results for `O=C(O)c1cccc(OCCCO[N+](=O)[O-])c1` were, in that order, “Dose-dependent effect”, 3.8 µM and below 50%.
The like results for `O=C(O)CCCCCCO[N+](=O)[O-]` were, in that order, “Dose-dependent effect”, 20 µM and below 50%.
On to `CC(=O)Oc1ccccc1C(=O)OCOC(=O)c1ccc(CC(CO[N+](=O)[O-])O[N+](=O)[O-])cc1` (stereo not drawn), for which the Activity result in the data set on Platelet was “Dose-dependent effect”; in the data set with Serum, 34.2%; with Aorta [2] it was “Dose-dependent effect”; with Aorta [3] it was below 50%. Also, the IC50 in data set [1] worked out at 97 µM. Besides, the EC50 in the data set with Aorta [2] came out at 0.052 µM. Also, the remaining at 3 h, 500 µM in data set [4] and in data set [6] was 99% each time. The half-life at 250 µM in data set [5] came out at 3.4 min.
Take `O=C(O)c1ccc([S+]([O-])CCCO[N+](=O)[O-])cc1` (stereo not drawn): in the data set on Aorta [2], the Activity result is “Dose-dependent effect” and the 50% effective concentration (EC50) turned out to be 6 µM. The Activity with Aorta [7] was below 50%.
The like results for `O=C(O)c1ccc(S(=O)(=O)CCCO[N+](=O)[O-])cc1` were, in that order, “Dose-dependent effect”, 20 µM and below 50%.
Turning to `CC(=O)Oc1ccccc1C(=O)OCOC(=O)c1ccc(SCC(CO[N+](=O)[O-])O[N+](=O)[O-])cc1` (stereo not drawn), the Activity entry in the data set with Platelet is “Dose-dependent effect”; in the data set on Serum, 43%; in the data set on Aorta [2] it was “Dose-dependent effect”; in the data set on Aorta [3] it was below 50%. In addition, in [1], the IC50 turned out to be 129 µM. Also, the EC50 in the data set with Aorta [2] amounted to 0.1 µM. In addition, the remaining at 3 h, 500 µM in data set [4] and in data set [6] was 98% each time. The half-life at 250 µM in [5] was found to be 4.6 min.
For the compound `CC(=O)Oc1ccccc1C(=O)OCOC(=O)c1ccc(OCCCO[N+](=O)[O-])cc1`, the Activity entry in the data set on Platelet was “Dose-dependent effect”; with Serum, 39.8%; in the data set with Aorta [2], “Dose-dependent effect”; with Aorta [3] it was below 50%. For the same compound, the IC50 in data set [1] came out at 138 µM. The EC50 in the data set with Aorta [2] amounted to 0.017 µM. The remaining at 3 h, 500 µM in data set [4] and in data set [6] was 99% in each case. Moreover, the half-life at 250 µM in data set [5] came to 3.4 min.
`CC(=O)Oc1ccccc1C(=O)OCOC(=O)c1ccc(CCCO[N+](=O)[O-])cc1`: the Activity entry is “Dose-dependent effect” in the data set with Platelet, 65.2% in the data set with Serum, “Dose-dependent effect” in the data set with Aorta [2] and below 50% in the data set with Aorta [3]. The IC50 in [1] worked out at 41 µM. In addition, in the data set on Aorta [2], the EC50 was determined as 0.075 µM. Besides, the remaining at 3 h, 500 µM in [4] worked out at 98%; in data set [6], 100%. Besides, the half-life at 250 µM in [5] is 1.9 min.
For the compound `CC(=O)Oc1ccccc1C(=O)OCOC(=O)c1cccc(OCCCO[N+](=O)[O-])c1`, the Activity entry is “Dose-dependent effect” in the data set with Platelet, 48.3% in the data set with Serum, “Dose-dependent effect” in the data set on Aorta [2] and below 50% with Aorta [3]. Moreover, the IC50 in [1] worked out at 100 µM. For the same compound, the EC50 with Aorta [2] was 0.14 µM. The remaining at 3 h, 500 µM turned out to be 99% in [4] and 98% in data set [6]. In data set [5], the half-life at 250 µM was 1.4 min.
As to `CC(=O)Oc1ccccc1C(=O)O` [ASPIRIN], the Activity entry in the data set with Platelet was “Dose-dependent effect”. In addition, the half-inhibitory concentration (IC50) in data set [1] was 54 µM. In addition, the remaining at 3 h, 500 µM in data set [4] and in data set [6] was 90% in each case. The half-life at 250 µM in data set [5] was determined as 63 min.
